Measurements: ChEMBL document CHEMBL1156920, “Structural analogues of schweinfurthin F: probing the steric, electronic, and hydrophobic properties of the D-ring substructure” (Bioorg Med Chem, 2010)

Experiments:
LOX IMVI = experiment: Growth inhibition of human LOXIMVI cells; assay type: functional
NCI-H322M = experiment: Growth inhibition of human NCI-H322M cells; assay type: functional
UACC-257 = experiment: Growth inhibition of human UACC257 cells; assay type: functional
M14 = experiment: Growth inhibition of human M14 cells; assay type: functional
EKVX = experiment: Growth inhibition of human EKVX cells; assay type: functional
CAKI-1 = experiment: Growth inhibition of human Caki1 cells; assay type: functional
HCT-15 = experiment: Growth inhibition of human HCT15 cells; assay type: functional
SF-268 = experiment: Growth inhibition of human SF268 cells; assay type: functional
DU-145 = experiment: Growth inhibition of human DU145 cells; assay type: functional
SK-MEL-2 = experiment: Growth inhibition of human SK-MEL-2 cells; assay type: functional
TK-10 = experiment: Growth inhibition of human TK10 cells; assay type: functional
OVCAR-3 = experiment: Growth inhibition of human OVCAR-3 cells; assay type: functional
A549 = experiment: Cytotoxicity against human A549 cells after 44 hrs by MTT assay; assay type: functional, cell-based; conditions: A549, 44 h
Method in brief: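 SF-295 cells cultured in RPMI 1640 and A549 cells in F-12, each with 10% FBS, penicillin–streptomycin, amphotericin B and L-glutamine, at 37 °C in 5% CO2. Cells were grown to 60% confluency, then treated for 44 h. Medium was replaced with medium containing 0.06 mg/mL MTT (phenol red-free RPMI for SF-295) for 4 h. Acid/Triton/isopropanol stop solution was added, plates incubated overnight at 37 °C, OD read at 540 and 650 nm, and EC50 calculated.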

K562 = experiment: Growth inhibition of human K562 cells; assay type: functional
NCI-H226 = experiment: Growth inhibition of human NCI-H226 cells; assay type: functional
COLO 205 = experiment: Growth inhibition of human COLO205 cells; assay type: functional
UO-31 = experiment: Growth inhibition of human UO31 cells; assay type: functional
HCT-116 = experiment: Growth inhibition of human HCT116 cells; assay type: functional
MDA-MB-435 = experiment: Growth inhibition of human MDA-MB-435 cells; assay type: functional
OVCAR-5 = experiment: Growth inhibition of human OVCAR5 cells; assay type: functional
SF-295 = experiment: Growth inhibition of human SF295 cells; assay type: functional
KM12 = experiment: Growth inhibition of human KM12 cells; assay type: functional
U-251 = experiment: Growth inhibition of human U251 cells; assay type: functional
SR = experiment: Growth inhibition of human SR cells; assay type: functional
SNB-75 = experiment: Growth inhibition of human SNB75 cells; assay type: functional
[1] = Growth inhibition of human […] cells; assay type: functional
ACHN = experiment: Growth inhibition of human ACHN cells; assay type: functional
CCRF-CEM = experiment: Growth inhibition of human CCRF-CEM cells; assay type: functional
SF-539 = experiment: Growth inhibition of human SF539 cells; assay type: functional
Malme-3M = experiment: Growth inhibition of human MALME-3M cells; assay type: functional
PC-3 = experiment: Growth inhibition of human PC3 cells; assay type: functional
[2] = Cytotoxicity against human NCI60 cells; assay type: functional
SK-OV-3 = experiment: Growth inhibition of human SKOV3 cells; assay type: functional
MCF7 = experiment: Growth inhibition of human MCF7 cells; assay type: functional
NCI-H522 = experiment: Growth inhibition of human NCI-H522 cells; assay type: functional
786-0 = experiment: Growth inhibition of human 786-0 cells; assay type: functional
UACC-62 = experiment: Growth inhibition of human UACC62 cells; assay type: functional
HOP-92 = experiment: Growth inhibition of human HOP92 cells; assay type: functional
MDA-MB-231 = experiment: Growth inhibition of human MDA-MB-231 cells; assay type: functional
SN12C = experiment: Growth inhibition of human SN12C cells; assay type: functional
MOLT-4 = experiment: Growth inhibition of human MOLT4 cells; assay type: functional
IGROV-1 = experiment: Growth inhibition of human IGROV1 cells; assay type: functional
[3] = read-out: pLC50 (the source's name) (converted)

Compound: COc1cc(CCc2cc(O)c(C/C=C(\C)CC/C=C(\C)CO)c(O)c2)cc2c1O[C@]1(C)CC[C@@H](O)C(C)(C)[C@H]1C2
- GI50 (LOX IMVI): 4.47 µM
- LC50 (LOX IMVI): 46.8 µM
- TGI (LOX IMVI; read-out: pTGI (converted)): 16.6 µM
- GI50 (NCI-H322M): 5.5 µM
- CC50 (NCI-H322M; [3]): > 100 µM
- TGI (NCI-H322M; read-out: pTGI (converted)): 42.7 µM
- GI50 (UACC-257): 6.61 µM
- LC50 (UACC-257): > 100 µM
- TGI (UACC-257; read-out: pTGI (converted)): 28.2 µM
- GI50 (M14): 6.03 µM
- CC50 (M14; [3]): 83.2 µM
- TGI (M14; read-out: pTGI (converted)): 23.4 µM
- GI50 (EKVX): 5.75 µM
- LC50 (EKVX): > 100 µM
- TGI (EKVX; read-out: pTGI (converted)): 33.1 µM
- GI50 (CAKI-1): 4.37 µM
- LC50 (CAKI-1): > 100 µM
- TGI (CAKI-1; read-out: pTGI (converted)): 21.9 µM
- GI50 (HCT-15): 5.01 µM
- LC50 (HCT-15): > 100 µM
- TGI (HCT-15; read-out: pTGI (converted)): 22.9 µM
- GI50 (SF-268): 6.03 µM
- LC50 (SF-268): 87.1 µM
- TGI (SF-268; read-out: pTGI (converted)): 25.7 µM
- GI50 (DU-145): 6.46 µM
- LC50 (DU-145): > 100 µM
- TGI (DU-145; read-out: pTGI (converted)): 28.2 µM
- GI50 (SK-MEL-2): 3.89 µM
- LC50 (SK-MEL-2): 75.9 µM
- TGI (SK-MEL-2; read-out: pTGI (converted)): 17.4 µM
- GI50 (TK-10): 13.2 µM
- LC50 (TK-10): > 100 µM
- TGI (TK-10; read-out: pTGI (converted)): 67.6 µM
- GI50 (OVCAR-3): 11.5 µM
- LC50 (50% lethal concentration) (OVCAR-3): > 100 µM
- TGI (OVCAR-3; read-out: pTGI (converted)): 33.1 µM
- EC50 (A549): > 10 µM
- GI50 (K562): 3.09 µM
- CC50 (K562; [3]): 64.6 µM
- TGI (K562; read-out: pTGI (converted)): 12.9 µM
- GI50 (NCI-H226): 13.2 µM
- LC50 (NCI-H226): > 100 µM
- TGI (NCI-H226; read-out: pTGI (converted)): 66.1 µM
- GI50 (COLO 205): 10.7 µM
- LC50 (COLO 205): 67.6 µM
- TGI (COLO 205; read-out: pTGI (converted)): 26.9 µM
- GI50 (UO-31): 3.47 µM
- CC50 (UO-31; [3]): > 100 µM
- TGI (UO-31; read-out: pTGI (converted)): 20 µM
- GI50 (HCT-116): 3.47 µM
- CC50 (HCT-116; [3]): 40.7 µM
- TGI (HCT-116; read-out: pTGI (converted)): 13.2 µM
- GI50 (MDA-MB-435): 6.31 µM
- LC50 (MDA-MB-435): > 100 µM
- TGI (MDA-MB-435; read-out: pTGI (converted)): 32.4 µM
- GI50 (OVCAR-5): 20.9 µM
- LC50 (lethal concentration, 50% cell kill) (OVCAR-5): > 100 µM
- TGI (OVCAR-5; read-out: pTGI (converted)): 66.1 µM
- GI50 (SF-295): 2.51 µM
- LC50 (SF-295): 45.7 µM
- TGI (SF-295; read-out: pTGI (converted)): 10 µM
- GI50 (KM12): 4.17 µM
- LC50 (KM12): 91.2 µM
- TGI (KM12; read-out: pTGI (converted)): 18.6 µM
- GI50 (U-251): 3.02 µM
- LC50 (U-251): 58.9 µM
- TGI (U-251; read-out: pTGI (converted)): 18.6 µM
- GI50 (SR): 2.09 µM
- LC50 (SR): 66.1 µM
- TGI (SR; read-out: pTGI (converted)): 7.59 µM
- GI50 (SNB-75): 1.7 µM
- LC50 (SNB-75): > 100 µM
- TGI (SNB-75; read-out: pTGI (converted)): 10.7 µM
- GI50 [1]: 1.45 µM
- LC50 [1]: > 100 µM
- TGI ([1]; read-out: pTGI (converted)): 7.24 µM
- GI50 (ACHN): 5.25 µM
- CC50 (ACHN; [3]): > 100 µM
- TGI (ACHN; read-out: pTGI (converted)): 35.5 µM
- GI50 (CCRF-CEM): 4.07 µM
- CC50 (CCRF-CEM; [3]): > 100 µM
- TGI (CCRF-CEM; read-out: pTGI (converted)): 45.7 µM
- GI50 (SF-539): 2.29 µM
- LC50 (SF-539): 33.9 µM
- TGI (SF-539; read-out: pTGI (converted)): 11.7 µM
- GI50 (Malme-3M): 6.31 µM
- LC50 (Malme-3M): > 100 µM
- TGI (Malme-3M; read-out: pTGI (converted)): 38 µM
- GI50 (PC-3): 5.5 µM
- CC50 (PC-3; [3]): > 100 µM
- TGI (PC-3; read-out: pTGI (converted)): 77.6 µM
- GI50 [2]: 4.9 µM
- GI50 (SK-OV-3): 8.51 µM
- LC50 (SK-OV-3): > 100 µM
- TGI (SK-OV-3; read-out: pTGI (converted)): 31.6 µM
- GI50 (MCF7): 2.95 µM
- CC50 (MCF7; [3]): 53.7 µM
- TGI (MCF7; read-out: pTGI (converted)): 12.9 µM
- GI50 (NCI-H522): 5.25 µM
- LC50 (50% lethal concentration) (NCI-H522): > 100 µM
- TGI (NCI-H522; read-out: pTGI (converted)): 29.5 µM
- GI50 (786-0): 2.4 µM
- LC50 (786-0): > 100 µM
- TGI (786-0; read-out: pTGI (converted)): > 100 µM
- GI50 (UACC-62): 4.79 µM
- CC50 (UACC-62; [3]): 81.3 µM
- TGI (UACC-62; read-out: pTGI (converted)): 20.9 µM
- GI50 (HOP-92): 7.41 µM
- LC50 (HOP-92): > 100 µM
- TGI (HOP-92; read-out: pTGI (converted)): 47.9 µM
- GI50 (MDA-MB-231): 8.13 µM
- LC50 (MDA-MB-231): > 100 µM
- TGI (MDA-MB-231; read-out: pTGI (converted)): 38 µM
- GI50 (SN12C): 7.59 µM
- LC50 (SN12C): > 100 µM
- TGI (SN12C; read-out: pTGI (converted)): 52.5 µM
- GI50 (MOLT-4): 1.7 µM
- LC50 (MOLT-4): 97.7 µM
- TGI (MOLT-4; read-out: pTGI (converted)): 7.59 µM
- GI50 (IGROV-1): 4.9 µM
- LC50 (IGROV-1): > 100 µM
- TGI (IGROV-1; read-out: pTGI (converted)): 26.3 µM
